# Assay results published in ChEMBL document CHEMBL4390648, “Chemical synthesis, crystal structure, versatile evaluation of their biological activities and molecular simulations of novel pyrithiobac derivatives” (Eur J Med Chem, 2019).
# Active and inactive are the calls of the source. No cut-off for these calls is given here.
# What was measured:
# Candida albicans [1] = assay: Antifungal activity against Candida albicans isolate 17 grown in RPMI 1640 medium incubated for 24 hrs by microdilution method; format: functional; details: isolate 17, 24 h
# Summary of the method: (§1)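 C. albicans standard strain SC5314 and clinical isolates g5 and 17# tested by broth microdilution in YNB or RPMI 1640 medium. Plates incubated at 35 °C for up to 72 h, with visual readings taken at 24 h. MIC taken as the lowest concentration preventing visible growth.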
# Ceratobasidium cereale [2] = assay: Antifungal activity against Rhizoctonia cerealis assessed as reduction in growth at 50 mg/l by mycelium growth rate method relative to control; format: functional
# Summary of the method: (§2)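 Mycelium growth rate method against S. sclerotiorum, P. capsici, P. piricola, R. cerealis, W. anthracnose and R. bakanae. Each compound tested at 50 mg/L, with chlorothalonil and PTB as controls. Relative inhibitory ratio (%) calculated from mycelial growth.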
# Candida albicans [3] = assay: Antifungal activity against Candida albicans SC5314 grown in RPMI 1640 medium incubated for 24 hrs by microdilution method; format: functional; details: SC5314, 24 h; summary of the method: as §1
# Candida albicans [4] = assay: Inhibition of Candida albicans AHAS catalytic subunit at 10 uM using pyruvate as substrate measured after 30 mins by colorimetric method relative to control
# Summary of the method: (§3)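 Colorimetric assay in 50 mM potassium phosphate pH 7.0 with 50 mM pyruvate, 1 mM thiamine diphosphate, 10 mM MgCl2 and 10 μM FAD. Incubated 30 min at 37 °C for plant AHAS and 30 °C for fungal AHAS. Acetolactate formed was then quantified.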
# Candida albicans [5] = assay: Inhibition of Candida albicans AHAS catalytic subunit at 100 uM using pyruvate as substrate measured after 30 mins by colorimetric method relative to control; summary of the method: as §3
# Candida albicans [6] = assay: Antifungal activity against Candida albicans isolate g5 grown in RPMI 1640 medium incubated for 24 hrs by microdilution method; format: functional; details: isolate g5, 24 h; summary of the method: as §1
# Candida albicans [7] = assay: Antifungal activity against Candida albicans SC5314 grown in YNB medium incubated for 24 hrs by microdilution method; format: functional; details: SC5314, 24 h; summary of the method: as §1
# Candida albicans [8] = assay: Antifungal activity against Candida albicans isolate 17 grown in YNB medium incubated for 24 hrs by microdilution method; format: functional; details: isolate 17, 24 h; summary of the method: as §1
# Candida albicans [9] = assay: Antifungal activity against Candida albicans isolate g5 grown in YNB medium incubated for 24 hrs by microdilution method; format: functional; details: isolate g5, 24 h; summary of the method: as §1
# Arabidopsis thaliana [10] = assay: Inhibition of Arabidopsis thaliana AHAS catalytic subunit using pyruvate as substrate at 100 uM measured after 30 mins by colorimetric method relative to control; summary of the method: as §3
# Arabidopsis thaliana [11] = assay: Inhibition of Arabidopsis thaliana AHAS catalytic subunit using pyruvate as substrate at 10 uM measured after 30 mins by colorimetric method relative to control; summary of the method: as §3
# [12] = system: Brassica rapa subsp. oleifera; assay: Herbicidal activity against Brassica campestris L assessed as inhibition of rape root growth at 100 mg/l root growth incubated for 48 hrs relative to control; format: functional
# Summary of the method: (§4)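 Rape seeds soaked in distilled water for 4 h, then placed on filter paper wetted with inhibitor solution, 15 seeds per 6-cm dish. Germinated in the dark at 28 °C for 48 h. Mean length of 10 roots per plate measured.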
# [13] = system: Brassica rapa subsp. oleifera; assay: Herbicidal activity against Brassica campestris L assessed as inhibition of rape root growth at 10 mg/l root growth incubated for 48 hrs relative to control; format: functional; summary of the method: as §4
# [14] = system: Brassica rapa subsp. oleifera; assay: Pre-emergence herbicidal activity against Brassica campestris assessed as reduction in growth at 300g/ha measured after 24 days green house pot method relative to control; format: functional; details: 576 h
# Amaranthus retroflexus [15] = assay: Pre-emergence herbicidal activity against Amaranthus retroflexus assessed as reduction in growth at 300g/ha measured after 24 days by green house pot method relative to control; format: functional; details: 576 h
# Echinochloa crus-galli [16] = assay: Pre-emergence herbicidal activity against Echinochloa crus-galli assessed as reduction in growth at 300g/ha measured after 24 days by green house pot method relative to control; format: functional; details: 576 h
# Digitaria adscendens [17] = assay: Pre-emergence herbicidal activity against Digitaria adscendens assessed as reduction in growth at 300g/ha measured after 24 days by green house pot method relative to control; format: functional; details: 576 h
# [18] = system: Brassica rapa subsp. oleifera; assay: Post-emergence herbicidal activity against Brassica campestris assessed as reduction in growth at 300g/ha measured after 24 days by green house pot method relative to control; format: functional; details: 576 h
# Amaranthus retroflexus [19] = assay: Post-emergence herbicidal activity against Amaranthus retroflexus assessed as reduction in growth at 300g/ha measured after 24 days by green house pot method relative to control; format: functional; details: 576 h
# Echinochloa crus-galli [20] = assay: Post-emergence herbicidal activity against Echinochloa crus-galli assessed as reduction in growth at 300g/ha measured after 24 days by green house pot method relative to control; format: functional; details: 576 h
# Digitaria adscendens [21] = assay: Post-emergence herbicidal activity against Digitaria adscendens assessed as reduction in growth at 300g/ha measured after 24 days by based green house pot method relative to control; format: functional; details: 576 h
# Sclerotinia sclerotiorum = assay: Antifungal activity against Sclerotinia sclerotiorum assessed as reduction in growth at 50 mg/l by mycelium growth rate method relative to control; format: functional; summary of the method: as §2
# Phytophthora capsici = assay: Antifungal activity against Phytophthora capsici assessed as reduction in growth at 50 mg/l by mycelium growth rate method relative to control; format: functional; summary of the method: as §2
# [22] = system: Botryosphaeria berengeriana; assay: Antifungal activity against Physalospora pyricola assessed as reduction in growth at 50 mg/l by mycelium growth rate method relative to control; format: functional; summary of the method: as §2
# Colletotrichum = assay: Antifungal activity against Colletotrichum (W. anthracnose) assessed as reduction in growth at 50 mg/l by mycelium growth rate method relative to control; format: functional; summary of the method: as §2
# Fusarium fujikuroi = assay: Antifungal activity against Gibberella fujikuroi assessed as reduction in growth at 50 mg/l by mycelium growth rate method relative to control; format: functional; summary of the method: as §2
# Mythimna separata = assay: Insecticidal activity against Mythimna separata assessed as larval mortality at 600 mg/l by leaf-dip method; format: functional
# Tobacco mosaic virus [23] = assay: Antiviral activity against Tobacco mosaic virus inoculated in Nicotiana tabacum leaves assessed as passivation by measuring local lesion numbers at 500 mg/l pre-incubated with virus for 30 mins followed by inoculation and measured up to 4 days; format: functional
# Summary of the method: (§5)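 Passivation assay: TMV mixed with an equal volume of compound solution for 30 min, then rubbed onto the left half of N. tabacum L. leaves. The right half received virus mixed with solvent as control. Local lesions counted 3–4 days after inoculation. Compounds tested at 500 or 100 mg/L.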
# Tobacco mosaic virus [24] = assay: Antiviral activity against Tobacco mosaic virus inoculated in Nicotiana tabacum leaves assessed as passivation by measuring local lesion numbers at 100 mg/l pre-incubated with virus for 30 mins followed by inoculation and measured up to 4 days; format: functional; summary of the method: as §5
# [25] = system: Severe acute respiratory syndrome-related coronavirus; assay: Inhibition of SARS coronavirus M protease using AVLQSGFRKK as substrate at 20 uM by FRET assay relative to control
# Summary of the method: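 Purified SARS-CoV Mpro assayed by FRET. Protein, compound and substrate were preheated at 37 °C and oscillated. Fluorescence (ex 320/em 405 nm) was read every 5 s for 200 reads.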
# Ceratobasidium cereale [26] = assay: Antifungal activity against Rhizoctonia cerealis assessed as reduction in growth mycelium growth rate method relative to control; format: functional, organism-based
# Summary of the method: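 EC50 against R. cerealis derived from mycelium growth-rate inhibition over a concentration series, using a probit fit: Probit = m(log10[I] − log10[EC50]) + 5.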
Compound,MIC (Candida albicans [1]),inhibition at 50 µg/mL (Ceratobasidium cereale [2]),MIC (Candida albicans [3]),inhibition (Candida albicans [4]),inhibition (Candida albicans [5]),MIC (Candida albicans [6]),MIC (Candida albicans [7]),MIC (Candida albicans [8]),MIC (Candida albicans [9]),inhibition (Arabidopsis thaliana [10]),inhibition (Arabidopsis thaliana [11]),inhibition (INH) [12],inhibition (INH) [13],inhibition at 300 g/ha [14],inhibition at 300 g/ha (Amaranthus retroflexus [15]),inhibition at 300 g/ha (Echinochloa crus-galli [16]),inhibition at 300 g/ha (Digitaria adscendens [17]),inhibition at 300 g/ha [18],inhibition at 300 g/ha (Amaranthus retroflexus [19]),inhibition at 500 µg/mL (Tobacco mosaic virus [23]),also measured
COc1cc(OC)nc(Sc2ccc(Br)cc2C(=O)O)n1,> 100 µg/mL,72.6%,> 100 µg/mL,50.5%,97%,> 100 µg/mL,> 100 µg/mL,> 100 µg/mL,> 100 µg/mL,100%,61%,93.6%,80.7%,89.9%,93.8%,0%,27%,80.2%,58.7%,0%,inhibition at 300 g/ha (Echinochloa crus-galli [20]): 72.3%; inhibition at 300 g/ha (Digitaria adscendens [21]): 12.8%; inhibition at 50 µg/mL (Sclerotinia sclerotiorum): 63.9%; inhibition at 50 µg/mL (Phytophthora capsici): 33.3%; inhibition at 50 µg/mL [22]: 37.5%; inhibition at 50 µg/mL (Colletotrichum): 40.5%; inhibition at 50 µg/mL (Fusarium fujikuroi): 27.3%; mortality at 600 µg/mL (Mythimna separata): 65%; inhibition at 100 µg/mL (Tobacco mosaic virus [24]): 0%; inhibition [25]: 0%
COc1cc(OC)nc(Sc2ccc(F)cc2C(=O)O)n1,25 µg/mL,,100 µg/mL,73.7%,97.7%,100 µg/mL,25 µg/mL,3.12 µg/mL,25 µg/mL,100%,70.1%,86%,72%,85.2%,61.1%,13.8%,0%,75.8%,50.6%,47%,inhibition at 300 g/ha (Echinochloa crus-galli [20]): 24.3%; inhibition at 300 g/ha (Digitaria adscendens [21]): 33%; inhibition at 100 µg/mL (Tobacco mosaic virus [24]): 11.4%
COc1cc(OC)nc(Sc2ccc(C(=O)O)cc2Cl)n1,> 100 µg/mL,89.3%,> 100 µg/mL,62.3%,85%,> 100 µg/mL,> 100 µg/mL,> 100 µg/mL,> 100 µg/mL,100%,31.4%,73.4%,30.6%,,,,,,,0%,inhibition at 50 µg/mL (Sclerotinia sclerotiorum): 83.3%; inhibition at 50 µg/mL (Phytophthora capsici): 41.7%; inhibition at 50 µg/mL [22]: 76.6%; inhibition at 50 µg/mL (Colletotrichum): 28.6%; inhibition at 50 µg/mL (Fusarium fujikuroi): 60.6%; EC50 (Ceratobasidium cereale [26]): 9.2 µg/mL; mortality at 600 µg/mL (Mythimna separata): 50%; inhibition (Tobacco mosaic virus [24]): inactive; inhibition [25]: 0%
